Experimental data: ChEMBL document CHEMBL4152273, “Development of novel amino-quinoline-5,8-dione derivatives as NAD(P)H:quinone oxidoreductase 1 (NQO1) inhibitors with potent antiproliferative activities” (Eur J Med Chem, 2018)
Activity calls are given as the source filed them. The calls are words filed in the database; no cut-off is given here.

Experiments:
[1] = Cytotoxicity against human KBVIN cells assessed as decrease in cell viability after 72 hrs in presence of NQO1 inhibitor dicoumarol by MTT assay; type: functional, cell-based; details: in the assay text read “SRB assay” for “MTT assay”
Method in brief: (§1)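 NQO1 dependency: cells co-treated for 72 h with test compound plus […] or 40 mM N-acetylcysteine. Viability read by SRB: TCA fixation, 0.04% sulforhodamine B staining, acetic acid wash, dye solubilized in 10 mM Tris base, absorbance at 515 nm. Results given as IC50 or mean ± SD; three independent measurements.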

HeLa S3 [2] = test: Cytotoxicity against human HeLaS3 cells assessed as decrease in cell viability after 72 hrs in presence of NQO1 inhibitor dicoumarol by MTT assay; type: functional, cell-based; details: HeLa S3, 72 h, in the assay text read “SRB assay” for “MTT assay”; method in brief: as §1
HeLa S3 [3] = test: Cytotoxicity against human HeLaS3 cells assessed as decrease in cell viability after 72 hrs in presence of free radical scavenger NAc by MTT assay; type: functional, cell-based; details: HeLa S3, 72 h, in the assay text read “SRB assay” for “MTT assay”; method in brief: as §1
[4] = Cytotoxicity against human KBVIN cells assessed as decrease in cell viability after 72 hrs in presence of free radical scavenger NAc by MTT assay; type: functional, cell-based; details: in the assay text read “SRB assay” for “MTT assay”; method in brief: as §1
[5] = target: T1, NAD(P)H dehydrogenase [quinone] 1 (Homo sapiens, UniProt P15559); test: Inhibition of NQO1 activity in human HeLaS3 cells incubated for 24 hrs measured every 20 secs for 5 mins; type: cell-based
[6] = target: T1, NAD(P)H dehydrogenase [quinone] 1; test: Inhibition of NQO1 activity in human KBVIN cells incubated for 24 hrs measured every 20 secs for 5 mins; type: cell-based
HeLa S3 [7] = test: Increase in ROS production in human HeLaS3 cells after 24 hrs in presence of H2O2 by DCFH-DA dye based flow cytometry; type: functional, cell-based
Homo sapiens [8] = organism: Homo sapiens; test: Increase in ROS production in human KBVIN cells after 24 hrs in presence of H2O2 by DCFH-DA dye based flow cytometry; type: functional, cell-based
HeLa S3 [9] = test: Induction of mitochondrial membrane potential loss in human HeLaS3 cells after 24 hrs by MITO-ID MP dye based assay; type: functional, cell-based
Method in brief: (§2)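 Cells plated at 2.5 × 10^5/mL and treated with 0.01–5 μM, CCCP as positive control or DMSO vehicle for 24 h at 37 °C. MITO-ID MP dye loaded in the dark for 30 min at 37 °C, then fluorescence read at Ex 490 nm and Em 590 nm.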

Homo sapiens [10] = organism: Homo sapiens; test: Induction of mitochondrial membrane potential loss in human KBVIN cells after 24 hrs by MITO-ID MP dye based assay; type: functional, cell-based; method in brief: as §2
[11] = Cytotoxicity against human EEC assessed as decrease in cell viability after 72 hrs by MTT assay
Method in brief: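 Endometrial epithelial cells maintained in RPMI-1640 with 10% FBS at 37 °C, 5% CO2. Exposed 72 h to the indicated concentrations, proliferation assessed by MTT; inhibition (%) reported as mean ± SD of three independent experiments.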

HeLa S3 [12] = test: Induction of apoptosis in human HeLaS3 cells assessed as annexin V-positive cells at 0.2 uM after 72 hrs by annexin V-FITC/PI dual staining based flow cytometry relative to control; type: functional
Method in brief: (§3)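 Cells cultured overnight, then exposed in triplicate to 0.2, 0.6 or 1.8 μM or vehicle for 72 h. Annexin V-positive percentage given as mean ± SD of three independent experiments.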

HeLa S3 [13] = test: Induction of apoptosis in human HeLaS3 cells assessed as annexin V-positive cells at 0.6 uM after 72 hrs by annexin V-FITC/PI dual staining based flow cytometry relative to control; type: functional; method in brief: as §3
HeLa S3 [14] = test: Induction of apoptosis in human HeLaS3 cells assessed as annexin V-positive cells at 1.8 uM after 72 hrs by annexin V-FITC/PI dual staining based flow cytometry relative to control; type: functional; method in brief: as §3
HeLa S3 [15] = test: Induction of apoptosis in human HeLaS3 cells after 72 hrs by annexin V-FITC/PI dual staining based flow cytometry; type: functional, cell-based; method in brief: as §3
HeLa S3 [16] = test: Induction of apoptosis in human HeLaS3 cells assessed as increase in Bax expression levels after 72 hrs by Western blot analysis; type: functional, cell-based
Method in brief: (§4)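 Sub-confluent cells at 1.5 × 10^5/mL treated 72 h in DMEM with 10% FBS at the indicated doses or 0.1% DMSO vehicle. Lysates immunoblotted for Bax, Bcl-2 and caspase-3, detected with HRP secondary antibodies and chemiluminescence. Band densities normalized to β-actin by densitometry; mean ± SD of three separate experiments.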

HeLa S3 [17] = test: Induction of apoptosis in human HeLaS3 cells assessed as decrease in Bcl-2 expression levels after 72 hrs by Western blot analysis; type: functional, cell-based; method in brief: as §4
HeLa S3 [18] = test: Induction of apoptosis in human HeLaS3 cells assessed as increase in caspase-3 cleavage at 0.2 to 1.8 uM after 72 hrs by Western blot analysis; type: functional, cell-based; method in brief: as §4

T1 sequence (P15559 whole entry): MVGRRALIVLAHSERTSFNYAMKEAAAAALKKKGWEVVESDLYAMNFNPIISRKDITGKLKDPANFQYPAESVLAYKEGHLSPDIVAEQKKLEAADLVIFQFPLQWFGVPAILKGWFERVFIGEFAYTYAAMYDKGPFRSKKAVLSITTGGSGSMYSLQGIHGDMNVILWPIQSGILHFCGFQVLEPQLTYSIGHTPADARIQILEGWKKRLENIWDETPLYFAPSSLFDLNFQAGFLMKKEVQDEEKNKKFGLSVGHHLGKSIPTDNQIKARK

IC50 [5]	IC50 [6]	Structure (SMILES)	IC50 [1]	IC50 (HeLa S3 [2])	IC50 (HeLa S3 [3])	IC50 [4]	Activity (HeLa S3 [7])	Activity (Homo sapiens [8])	Activity (HeLa S3 [9])	Activity (Homo sapiens [10])	Activity [11]	Activity (HeLa S3 [12])	Activity (HeLa S3 [13])	Activity (HeLa S3 [14])	Activity (HeLa S3 [15])	Activity (HeLa S3 [16])	Activity (HeLa S3 [17])	Activity (HeLa S3 [18])
0.44 µM	570 nM	CN1CCN(c2ccc(NC3=CC(=O)c4cccnc4C3=O)cc2)CC1	> 3000 nM	> 3000 nM	> 3000 nM	> 3000 nM	Dose-dependent effect	Dose-dependent effect	Dose-dependent effect	Dose-dependent effect	Non-Toxic	12.8%	27.6%	66.3%	Dose-dependent effect	Dose-dependent effect	Dose-dependent effect	Active
6.25 µM	550 nM	O=C1C=C(NCCc2c[nH]c3ccccc23)C(=O)c2ncccc21					Dose-dependent effect	Dose-dependent effect	Dose-dependent effect	Dose-dependent effect								
		CN1CCN(c2ccc(NC3=CC(=O)c4ncccc4C3=O)cc2)CC1	> 3000 nM	> 3000 nM	> 3000 nM	> 3000 nM	Dose-dependent effect	Dose-dependent effect	Dose-dependent effect	Dose-dependent effect								
5.25 µM	530 nM	COC(=O)/C=C/c1cccc(CNC2=CC(=O)c3ncccc3C2=O)c1					Dose-dependent effect	Dose-dependent effect	Dose-dependent effect	Dose-dependent effect								
